{"source": "ChEMBL document CHEMBL3259688", "about": "“Synthesis and structure-activity relationship studies of conformationally flexible tetrahydroisoquinolinyl triazole carboxamide and triazole substituted benzamide analogues as σ2 receptor ligands” (J Med Chem, 2014)"}
{"biological_target": "Sigma non-opioid intracellular receptor 1 (Cavia porcellus, UniProt Q60492)", "sequence (Q60492 whole entry)": "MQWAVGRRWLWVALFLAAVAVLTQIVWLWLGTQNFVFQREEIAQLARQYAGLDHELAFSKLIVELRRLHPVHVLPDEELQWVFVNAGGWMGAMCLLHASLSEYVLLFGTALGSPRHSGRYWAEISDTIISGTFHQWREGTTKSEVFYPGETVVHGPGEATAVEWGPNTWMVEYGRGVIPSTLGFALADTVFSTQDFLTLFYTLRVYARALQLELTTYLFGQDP", "assay": "Displacement of (+)-[3H]pentazocine from sigma-1 receptor in guinea pig brain membrane homogenate after 90 mins by liquid scintillation counting analysis", "format": "cell membranes", "in_short": "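Nonspecific binding with cold haloperidol. Compounds from DMSO or ethanol, diluted in 50 mM Tris-HCl, 150 mM NaCl, 100 mM EDTA, pH 7.4. Stopped with ice-cold 10 mM Tris-HCl/150 mM NaCl pH 7.4, filtered on fiberglass, washed, scintillation counted.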", "units": {"Ki": "µM"}}
{"compound": "COc1cc2c(cc1OC)CN(CCCCNC(=O)c1cc(-n3cc(CN(C)C)nn3)ccc1OC)CC2", "Ki": 22.4}
{"compound": "COc1cc2c(cc1OC)CN(CCCCNC(=O)c1cc(-n3cc(-c4cncn4C)nn3)ccc1OC)CC2", "Ki": 6.36}
{"compound": "COc1cc2c(cc1OC)CN(CCCCNC(=O)c1ccc(-c3cn(CCOCCOCCF)nn3)cc1)CC2", "Ki": 16}
{"compound": "COc1cc2c(cc1OC)CN(CCCCNC(=O)c1cn(-c3ccccc3OC)nn1)CC2", "Ki": 13.1}
{"compound": "COc1cc2c(cc1OC)CN(CCCCNC(=O)c1cn(Cc3ccccc3)nn1)CC2", "Ki": 4.48}
{"compound": "COc1cccc(Cn2cc(C(=O)NCCN3CCc4cc(OC)c(OC)cc4C3)nn2)c1", "Ki": 80.1}
{"compound": "COc1cccc(Cn2cc(-c3ccc(C(=O)NCCCCN4CCc5cc(OC)c(OC)cc5C4)cc3)nn2)c1", "Ki": 11.5}
{"compound": "COc1cc2c(cc1OC)CN(CCCCNC(=O)c1ccc(-c3cn(CCF)nn3)cc1)CC2", "Ki": 71.9}
{"compound": "COc1cc2c(cc1OC)CN(CCCCNC(=O)c1cn(Cc3cccc(O)c3)nn1)CC2", "Ki": 8.08}
{"compound": "COc1ccc(-n2cc(C(=O)NCCN3CCc4cc(OC)c(OC)cc4C3)nn2)cc1", "Ki": "> 100"}
{"compound": "C#CCOc1ccc(C#N)cc1C(=O)NCCCCN1CCc2cc(OC)c(OC)cc2C1", "Ki": 3.68}
{"compound": "COc1ccccc1Cn1cc(C(=O)NCCN2CCc3cc(OC)c(OC)cc3C2)nn1", "Ki": 18.6}
{"compound": "COc1ccc(Cn2cc(-c3ccc(C(=O)NCCCCN4CCc5cc(OC)c(OC)cc5C4)cc3)nn2)cc1", "Ki": 12.6}
{"compound": "COc1cc2c(cc1OC)CN(CCCCNC(=O)c1ccc(-c3cn(CCOCCF)nn3)cc1)CC2", "Ki": 14.7}
{"compound": "COc1ccccc1Cn1cc(-c2ccc(C(=O)NCCCCN3CCc4cc(OC)c(OC)cc4C3)cc2)nn1", "Ki": 8.58}
{"compound": "COc1cc2c(cc1OC)CN(CCNC(=O)c1cn(-c3ccccc3OC)nn1)CC2", "Ki": 15.5}
{"compound": "COc1cc2c(cc1OC)CN(CCCCNC(=O)c1c[nH]nn1)CC2", "Ki": 11}
{"compound": "COc1ccc(Cn2cc(C(=O)NCCCCN3CCc4cc(OC)c(OC)cc4C3)nn2)cc1", "Ki": 3.35}
{"compound": "COc1cccc(Cn2cc(-c3cccc(C(=O)NCCCCN4CCc5cc(OC)c(OC)cc5C4)c3)nn2)c1", "Ki": 1.75}
{"compound": "COc1cc2c(cc1OC)CN(CCCCNC(=O)c1cn(-c3cccc(OCCF)c3)nn1)CC2", "Ki": 17.9}
{"compound": "COc1cc2c(cc1OC)CN(CCCCNC(=O)c1cn(-c3ccccc3OCCF)nn1)CC2", "Ki": 17.1}
{"biological_target": "not listed separately", "assay": "Displacement of [3H]DTG from sigma-2 receptor in rat liver membrane homogenate after 2 hrs by liquid scintillation counting analysis in presence of pentazocine", "format": "cell membranes", "units": {"Ki": "µM"}}
{"compound": "COc1cc2c(cc1OC)CN(CCCCNC(=O)c1cc(-n3cc(CN(C)C)nn3)ccc1OC)CC2", "Ki": 0.0568}
{"compound": "COc1cc2c(cc1OC)CN(CCCCNC(=O)c1cc(-n3cc(-c4cncn4C)nn3)ccc1OC)CC2", "Ki": 0.0207}
{"compound": "COc1cc2c(cc1OC)CN(CCCCNC(=O)c1ccc(-c3cn(CCOCCOCCF)nn3)cc1)CC2", "Ki": 0.212}
{"compound": "COc1cc2c(cc1OC)CN(CCCCNC(=O)c1cn(-c3ccccc3OC)nn1)CC2", "Ki": 0.0015}
{"compound": "COc1cc2c(cc1OC)CN(CCCCNC(=O)c1cn(Cc3ccccc3)nn1)CC2", "Ki": 0.0124}
{"compound": "COc1cccc(Cn2cc(C(=O)NCCN3CCc4cc(OC)c(OC)cc4C3)nn2)c1", "Ki": 0.214}
{"compound": "COc1cccc(Cn2cc(-c3ccc(C(=O)NCCCCN4CCc5cc(OC)c(OC)cc5C4)cc3)nn2)c1", "Ki": 0.0662}
{"compound": "COc1cc2c(cc1OC)CN(CCCCNC(=O)c1ccc(-c3cn(CCF)nn3)cc1)CC2", "Ki": 0.139}
{"compound": "COc1cc2c(cc1OC)CN(CCCCNC(=O)c1cn(Cc3cccc(O)c3)nn1)CC2", "Ki": 0.0225}
{"compound": "COc1ccc(-n2cc(C(=O)NCCN3CCc4cc(OC)c(OC)cc4C3)nn2)cc1", "Ki": 0.41}
{"compound": "C#CCOc1ccc(C#N)cc1C(=O)NCCCCN1CCc2cc(OC)c(OC)cc2C1", "Ki": 0.0122}
{"compound": "COc1ccccc1Cn1cc(C(=O)NCCN2CCc3cc(OC)c(OC)cc3C2)nn1", "Ki": 0.156}
{"compound": "COc1ccc(Cn2cc(-c3ccc(C(=O)NCCCCN4CCc5cc(OC)c(OC)cc5C4)cc3)nn2)cc1", "Ki": 0.0314}
{"compound": "COc1cc2c(cc1OC)CN(CCCCNC(=O)c1ccc(-c3cn(CCOCCF)nn3)cc1)CC2", "Ki": 0.137}
{"compound": "COc1ccccc1Cn1cc(-c2ccc(C(=O)NCCCCN3CCc4cc(OC)c(OC)cc4C3)cc2)nn1", "Ki": 0.055}
{"compound": "COc1cc2c(cc1OC)CN(CCNC(=O)c1cn(-c3ccccc3OC)nn1)CC2", "Ki": 0.15}
{"compound": "COc1cc2c(cc1OC)CN(CCCCNC(=O)c1c[nH]nn1)CC2", "Ki": 1.02}
{"compound": "COc1ccc(Cn2cc(C(=O)NCCCCN3CCc4cc(OC)c(OC)cc4C3)nn2)cc1", "Ki": 0.005}
{"compound": "COc1cccc(Cn2cc(-c3cccc(C(=O)NCCCCN4CCc5cc(OC)c(OC)cc5C4)c3)nn2)c1", "Ki": 0.066}
{"compound": "COc1cc2c(cc1OC)CN(CCCCNC(=O)c1cn(-c3cccc(OCCF)c3)nn1)CC2", "Ki": 0.0251}
{"compound": "COc1cc2c(cc1OC)CN(CCCCNC(=O)c1cn(-c3ccccc3OCCF)nn1)CC2", "Ki": 0.024}
{"tested_on": "not listed separately", "assay": "Selectivity ratio of Ki for sigma-1 receptor in guinea pig brain membrane homogenate to Ki for sigma-2 receptor in rat liver membrane homogenate", "format": "cell membranes"}
{"compound": "COc1cc2c(cc1OC)CN(CCCCNC(=O)c1cc(-n3cc(CN(C)C)nn3)ccc1OC)CC2", "Ratio Ki": 395}
{"compound": "COc1cc2c(cc1OC)CN(CCCCNC(=O)c1cc(-n3cc(-c4cncn4C)nn3)ccc1OC)CC2", "Ratio Ki": 307}
{"compound": "COc1cc2c(cc1OC)CN(CCCCNC(=O)c1ccc(-c3cn(CCOCCOCCF)nn3)cc1)CC2", "Ratio Ki": 75}
{"compound": "COc1cc2c(cc1OC)CN(CCCCNC(=O)c1cn(-c3ccccc3OC)nn1)CC2", "Ratio Ki": 8740}
{"compound": "COc1cc2c(cc1OC)CN(CCCCNC(=O)c1cn(Cc3ccccc3)nn1)CC2", "Ratio Ki": 361}
{"compound": "COc1cccc(Cn2cc(C(=O)NCCN3CCc4cc(OC)c(OC)cc4C3)nn2)c1", "Ratio Ki": 373}
{"compound": "COc1cccc(Cn2cc(-c3ccc(C(=O)NCCCCN4CCc5cc(OC)c(OC)cc5C4)cc3)nn2)c1", "Ratio Ki": 174}
{"compound": "COc1cc2c(cc1OC)CN(CCCCNC(=O)c1ccc(-c3cn(CCF)nn3)cc1)CC2", "Ratio Ki": 517}
{"compound": "COc1cc2c(cc1OC)CN(CCCCNC(=O)c1cn(Cc3cccc(O)c3)nn1)CC2", "Ratio Ki": 359}
{"compound": "COc1ccc(-n2cc(C(=O)NCCN3CCc4cc(OC)c(OC)cc4C3)nn2)cc1", "Ratio Ki": "> 243"}
{"compound": "C#CCOc1ccc(C#N)cc1C(=O)NCCCCN1CCc2cc(OC)c(OC)cc2C1", "Ratio Ki": 301}
{"compound": "COc1ccccc1Cn1cc(C(=O)NCCN2CCc3cc(OC)c(OC)cc3C2)nn1", "Ratio Ki": 118}
{"compound": "COc1ccc(Cn2cc(-c3ccc(C(=O)NCCCCN4CCc5cc(OC)c(OC)cc5C4)cc3)nn2)cc1", "Ratio Ki": 406}
{"compound": "COc1cc2c(cc1OC)CN(CCCCNC(=O)c1ccc(-c3cn(CCOCCF)nn3)cc1)CC2", "Ratio Ki": 107}
{"compound": "COc1ccccc1Cn1cc(-c2ccc(C(=O)NCCCCN3CCc4cc(OC)c(OC)cc4C3)cc2)nn1", "Ratio Ki": 156}
{"compound": "COc1cc2c(cc1OC)CN(CCNC(=O)c1cn(-c3ccccc3OC)nn1)CC2", "Ratio Ki": 103}
{"compound": "COc1cc2c(cc1OC)CN(CCCCNC(=O)c1c[nH]nn1)CC2", "Ratio Ki": 10.7}
{"compound": "COc1ccc(Cn2cc(C(=O)NCCCCN3CCc4cc(OC)c(OC)cc4C3)nn2)cc1", "Ratio Ki": 669}
{"compound": "COc1cccc(Cn2cc(-c3cccc(C(=O)NCCCCN4CCc5cc(OC)c(OC)cc5C4)c3)nn2)c1", "Ratio Ki": 26}
{"compound": "COc1cc2c(cc1OC)CN(CCCCNC(=O)c1cn(-c3cccc(OCCF)c3)nn1)CC2", "Ratio Ki": 715}
{"compound": "COc1cc2c(cc1OC)CN(CCCCNC(=O)c1cn(-c3ccccc3OCCF)nn1)CC2", "Ratio Ki": 713}
